Laboratory results taken from publication PMC8385540 (Journal of natural products, 2013).

What was measured:
[1] = tested on: FSH receptor; conditions: previously reported; cited from earlier work
[2] = target: human cannabinoid CB2 receptor (Homo sapiens, UniProt P34972); experiment: Plate-based assay, inhibition of CB2 receptor internalization; assay type: cell-based
Summary of the method: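 CHO cells stably expressing human CB2, seeded at 2.0 × 10^5 cells/mL in 96-well plates, grown 24 h in DMEM/F12 with 10% FBS. Preincubated 1 h with twofold serial dilutions of test compound (top 10 μM; DMSO <0.1% final), then 1 h with 2 nM [3H]-CP 55,940. Washed, NaOH-lysed, scintillation counted, and normalized to no-compound uptake. IC50 from sigmoid nonlinear fit, means ± SE (n = 6). JD5037 as positive control.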

[3] = target: human cannabinoid CB1 receptor (Homo sapiens, UniProt P21554); experiment: Plate-based assay, inhibition of CB1 receptor internalization; assay type: cell-based
Sequence of human cannabinoid CB1 receptor (P21554 whole entry): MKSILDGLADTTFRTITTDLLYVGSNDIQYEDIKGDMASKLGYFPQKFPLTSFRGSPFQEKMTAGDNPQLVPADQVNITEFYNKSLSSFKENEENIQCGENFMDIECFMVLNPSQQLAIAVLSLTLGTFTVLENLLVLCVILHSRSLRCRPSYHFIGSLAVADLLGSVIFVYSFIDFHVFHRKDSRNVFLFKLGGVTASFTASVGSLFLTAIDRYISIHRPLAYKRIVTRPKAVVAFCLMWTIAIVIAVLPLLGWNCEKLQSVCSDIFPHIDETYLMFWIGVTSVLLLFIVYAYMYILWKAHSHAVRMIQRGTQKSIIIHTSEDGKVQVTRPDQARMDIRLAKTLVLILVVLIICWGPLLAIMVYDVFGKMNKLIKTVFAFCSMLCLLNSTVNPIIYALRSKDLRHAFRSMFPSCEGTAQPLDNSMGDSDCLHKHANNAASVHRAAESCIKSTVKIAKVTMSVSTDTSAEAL

[4] = target: T1, RXFP3 (Homo sapiens, UniProt Q9NSD7); experiment: DiscoveRX gpcrMAX panel, agonist/antagonist; assay type: cell-based; conditions: RXFP3, antagonist mode; negative inhibition may indicate agonist or PAM activity
T1 sequence (Q9NSD7 1-469): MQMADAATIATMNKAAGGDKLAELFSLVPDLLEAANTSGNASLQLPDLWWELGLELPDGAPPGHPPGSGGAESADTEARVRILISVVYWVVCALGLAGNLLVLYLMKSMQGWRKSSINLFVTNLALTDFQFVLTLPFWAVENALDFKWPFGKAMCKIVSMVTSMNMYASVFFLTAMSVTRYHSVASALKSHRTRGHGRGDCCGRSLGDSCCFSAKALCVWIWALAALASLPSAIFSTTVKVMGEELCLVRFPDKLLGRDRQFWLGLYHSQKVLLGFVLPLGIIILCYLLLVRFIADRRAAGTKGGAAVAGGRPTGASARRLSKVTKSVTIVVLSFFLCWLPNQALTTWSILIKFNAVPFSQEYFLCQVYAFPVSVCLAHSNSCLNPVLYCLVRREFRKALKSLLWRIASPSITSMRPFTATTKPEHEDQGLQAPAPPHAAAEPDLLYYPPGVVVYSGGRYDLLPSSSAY

[5] = target: HRH4 (Homo sapiens, UniProt Q9H3N8); experiment: DiscoveRX gpcrMAX panel, agonist/antagonist; assay type: cell-based; conditions: HRH4, antagonist mode; negative inhibition may indicate agonist or PAM activity
Sequence of HRH4 (Q9H3N8 whole entry): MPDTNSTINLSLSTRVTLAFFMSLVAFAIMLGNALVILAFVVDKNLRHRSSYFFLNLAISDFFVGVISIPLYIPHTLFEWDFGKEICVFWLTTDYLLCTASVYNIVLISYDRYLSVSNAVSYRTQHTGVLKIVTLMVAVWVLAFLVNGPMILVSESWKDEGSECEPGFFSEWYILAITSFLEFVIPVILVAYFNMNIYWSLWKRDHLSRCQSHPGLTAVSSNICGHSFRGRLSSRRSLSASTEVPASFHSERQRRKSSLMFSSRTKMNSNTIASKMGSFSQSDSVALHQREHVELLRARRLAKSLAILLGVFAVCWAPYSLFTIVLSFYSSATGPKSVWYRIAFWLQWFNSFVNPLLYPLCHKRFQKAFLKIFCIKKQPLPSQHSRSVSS

Sequence of human cannabinoid CB2 receptor (P34972 whole entry): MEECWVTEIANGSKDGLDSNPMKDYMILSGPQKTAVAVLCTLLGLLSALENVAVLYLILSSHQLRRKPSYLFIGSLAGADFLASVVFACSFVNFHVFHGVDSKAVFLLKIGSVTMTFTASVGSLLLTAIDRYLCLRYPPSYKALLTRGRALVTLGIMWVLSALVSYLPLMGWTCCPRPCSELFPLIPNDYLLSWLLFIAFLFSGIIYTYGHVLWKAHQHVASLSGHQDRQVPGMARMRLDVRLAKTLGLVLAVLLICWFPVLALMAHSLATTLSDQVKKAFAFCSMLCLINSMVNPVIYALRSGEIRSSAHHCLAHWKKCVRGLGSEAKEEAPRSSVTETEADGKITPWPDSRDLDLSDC

## CCCCCc1cc(O)c2c(c1)OC(C)(C)[C@@H]1CCC(C)=C[C@@H]21 [Δ^9-tetrahydrocannabinol]
[1]
  inhibition of the FSH receptor (in words): specific inhibition

## CC/C=C/C/C=C\CC/C=C/C=C/C(=O)NCC(C)(C)O [Compound 6, isobungeanool]
[2]
  antagonism of the CB2 receptor (in words): weak antagonists

## C/C=C/C=C/C=C\CC/C=C/C=C/C(=O)NCC(C)(C)O [Compound 4, hydroXy-γ-sanshool]
[3]; C-8 cis-isomer 4 compared with 5
  fold more potent for CB1, 4 vs 5: 10 fold

## CC(C)[C@H](N=C(NS(=O)(=O)c1ccc(Cl)cc1)N1C[C@H](c2ccccc2)C(c2ccc(Cl)cc2)=N1)C(N)=O [JD5037, reference compound]
[2]; positive control
  IC50 of positive control, CB2 (in words): within the expected range
[3]; positive control
  IC50 of positive control, CB1 (in words): within the expected range

## CCCCCCCCC/C=C/C=C/C(=O)NCC(C)(C)O [Compound 8, tetrahydrobungeanool]
[2]
  IC50: 1.8 nM

## C/C=C/C=C/C=C/CC/C=C/C=C/C(=O)NCC(C)C [Compound 7, (2E,4E,8E,10E,12E)-N-isobutyl-2,4,8,10,12-tetradecapentaenamide]
[4]
  % inhibition: −81%
[2]
  antagonism of the CB2 receptor (in words): weak antagonists
[3]
  antagonistic properties against the CB1 receptor (in words): strong antagonistic properties
[5]
  % inhibition: −54%

## C/C=C/C=C/C=C\CC/C=C/C(=O)NCC(C)(C)O [Compound 2, hydroXy-α-sanshool]
[2]; cis configuration at C-6 of 2 compared with 3
  fold increase in activity against the CB2 receptor, 2 vs 3: 2 fold
